# Experimental data reported in ChEMBL document CHEMBL4325910, “Design and synthesis of rosiglitazone-ferulic acid-nitric oxide donor trihybrids for improving glucose tolerance” (Eur J Med Chem, 2019).
# Activity calls are given as the source filed them. The calls are words filed in the database; no cut-off is given here.
# Legend:
# 3T3-L1 [1] = assay: Inhibition of ROS production in TNF-alpha-induced insulin resistant mouse 3T3L1 cells at 10 uM after 48 hrs by DCFH-DA dye-based fluorescence assay; assay type: functional, cell-based
# Mus musculus = assay: Cardioprotective activity in db/db BKS.Cg-Dock7m +/+ Leprdb/J mouse assessed as decrease in serum cTnI level at 27 umol/kg, po administered as daily dose via gavage for 18 days by ELISA; assay type: functional, organism-based
# How it was run: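 db/db mice were gavaged daily for 18 days in 0.5% CMC-Na, with vehicle-treated model and C57BL/6 control groups. Tail vein blood was collected and serum TNF-α and cTnI measured by commercial ELISA kits. Six individual experiments, mean ± SD, one-way ANOVA.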
# Platelet [2] = assay: Antiplatelet activity in platelet rich plasma (unknown origin) assessed as inhibition of ADP-induced platelet aggregation at 16 mM relative to control; assay type: functional
# [3] = Toxicity in ICR mouse assessed mouse mortality at 500 mg/kg, po administered as single dose via gavage treated on day 1 and measured daily up to 14 days; assay type: organism-based; details: in vivo, 336 h
# How it was run: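 Mice of both sexes, 7 weeks old, were randomized and given one oral gavage dose on day 1. Dose levels were 500, 1000, 2000, 3000, 4000 or 5000 mg/kg, or 2000, 4000 and 5000 mg/kg, with n = 10 per group. Behaviour, health and mortality were checked daily for 14 days, and total deaths were counted on day 14. LD50 was calculated with 95% confidence limits.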
# 3T3-L1 [4] = assay: Induction of superoxide dismutase level in TNF-alpha-induced insulin resistant mouse 3T3L1 cells at 10 uM after 48 hrs; assay type: functional, cell-based
# How it was run: (§1)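 3T3-L1 preadipocytes were differentiated, and mature adipocytes made insulin resistant with TNF-α (4 ng/mL) daily for 4 days. Cells were then treated in triplicate for 48 h, with or without 20 μM C-PTIO. Lysate GSH, SOD and MDA were measured with kits. Three experiments, mean ± SD.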
# [5] = Metabolic stability in simulated intestinal fluid at pH 6.8 measured after 16 hrs by HPLC analysis; assay type: ADME; details: read-out: Stability
# How it was run: (§2)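 Gastric fluid was 1% pepsin in water, pH 1.5. Intestinal fluid was 1% trypsin with 0.68% KH2PO4, pH 6.8. Compound (100 mM DMSO stock) was diluted 1:1000 into each, in triplicate. Incubation was at 37 °C for 0, 2, 4, 6, 16 or 24 h. Acetonitrile (3 volumes) stopped it, then HPLC at 254 nm.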
# [6] = Metabolic stability in simulated intestinal fluid at pH 6.8 measured immediately after compound addition by HPLC analysis; assay type: ADME; details: read-out: Stability; how it was run: as §2
# 3T3-L1 [7] = assay: Induction of nitric oxide mediated increase in insulin-stimulated 2-NBDG uptake in TNF-alpha-induced insulin resistant mouse 3T3L1 cells at 3 to 10 uM preincubated for 48 hrs followed by 2-NBDG addition measured after 30 mins in presence of insulin by fluorescence assay; assay type: functional, cell-based
# How it was run: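 Day-8 differentiated 3T3-L1 adipocytes received TNF-α (4 ng/mL) daily for 4 days. They were pretreated in triplicate for 48 h (C-PTIO 20 μM where indicated), then given 100 μM 2-NBDG at 37 °C for 30 min in the dark, with or without insulin. After KRP washes, fluorescence was read at Ex/Em 485/515 nm. Three experiments, mean ± SD.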
# 3T3-L1 [8] = assay: Induction of superoxide dismutase level in TNF-alpha-induced insulin resistant mouse 3T3L1 cells at 3 to 10 uM after 48 hrs; assay type: functional, cell-based; how it was run: as §1
# 3T3-L1 [9] = assay: Inhibition of MDA level in TNF-alpha-induced insulin resistant mouse 3T3L1 cells at 3 to 10 uM after 48 hrs; assay type: functional, cell-based
# [10] = Metabolic stability in simulated gastric fluid at pH 1.5 measured immediately after compound addition by HPLC analysis; assay type: ADME; details: read-out: Stability; how it was run: as §2
# [11] = Metabolic stability in simulated gastric fluid at pH 1.5 measured after 2 hrs by HPLC analysis; assay type: ADME; details: read-out: Stability; how it was run: as §2
# [12] = Metabolic stability in simulated gastric fluid at pH 1.5 measured after 6 hrs by HPLC analysis; assay type: ADME; details: read-out: Stability; how it was run: as §2
# [13] = Metabolic stability in human liver microsomes after 1 hrs in presence of NADPH by HPLC analysis; assay type: ADME, Microsome; details: read-out: Stability
# How it was run: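 Compound (100 mM DMSO stock) was added in triplicate to 0.1 M phosphate buffer pH 7.4 with 3.3 mM MgCl2 and human liver microsomes, then preincubated 5 min at 37 °C. NADPH (1.3 mM stock) was added and incubation continued 0, 0.5, 1, 2 or 6 h. Acetonitrile quench, then HPLC at 254 nm.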
# Platelet [14] = assay: Antiplatelet activity in platelet rich plasma (unknown origin) assessed as inhibition of arachidonic acid-induced platelet aggregation at 0.05 mM relative to control; assay type: functional
# Platelet [15] = assay: Antiplatelet activity in platelet rich plasma (unknown origin) assessed as inhibition of arachidonic acid-induced platelet aggregation at 0.8 mM relative to control; assay type: functional
SMILES,inhibition (3T3-L1 [1]),Activity (Mus musculus),inhibition at 16000 µM (Platelet [2]),Activity [3],Activity (3T3-L1 [4]),remaining at 16 h [5],remaining at 0 h [6],Activity (3T3-L1 [7]),Activity (3T3-L1 [8]),inhibition (3T3-L1 [9]),remaining at 0 h [10],remaining at 2 h [11],remaining at 6 h [12],remaining at 1 h [13],inhibition at 50 µM (Platelet [14]),inhibition at 800 µM (Platelet [15])
CN(CCOc1ccc(CC2SC(=O)NC2=O)cc1)c1ccccn1 (stereo unspecified) [ROSIGLITAZONE],Active,Active,68.9%,Non-Toxic,Active,,,,,,,,,,,
CCN(CC)/[N+]([O-])=N/OCOC(=O)/C=C/c1ccc(OC(=O)OCN2C(=O)SC(Cc3ccc(OCCN(C)c4ccccn4)cc3)C2=O)c(OC)c1 (stereo unspecified),,,,,,85.8%,100%,Active,Active,Active,100%,99.8%,93.6%,89.9%,9.2%,51.6%
